What was measured:
Assay type in all cases: functional
[1] = species: Oryctolagus cuniculus; assay: Compound was evaluated for the ability to lower total serum cholesterol levels in 5 Watanabe heritable hyperlipidemic (WHHL) rabbits on day 84.
Procedure, shortened: (§1)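 Modified WHHL rabbits (British half-lop × WHHL cross, homozygous LDL-receptor deficient), age 14 ± 1 weeks, fed 100 g/day rabbit chow repelleted with compound at 1% (wt/wt), content checked by HPLC; controls got plain chow (n = 10). Total serum cholesterol measured enzymatically on days 0, 28, 56 and 84; group mean ± SEM (mg/dL).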

[2] = species: Oryctolagus cuniculus; assay: Compound concentration in low-density lipoprotein (LDL).
Procedure, shortened: (§2)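 Day-84 plasma (EDTA) from rabbits fed 1% drug in chow. LDL isolated by sequential ultracentrifugation at d = 1.019–1.063 g/mL, brought back to the original serum volume, and drug measured by HPLC. Molecules per particle calculated from LDL protein, taking apoB (mw 500 000) as one copy per particle. Mean ± SEM.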

[3] = species: Oryctolagus cuniculus; assay: Compound was evaluated for the ability to lower total serum cholesterol levels in 5 Watanabe heritable hyperlipidemic (WHHL) rabbits on day 28.; procedure, shortened: as §1
[4] = species: Oryctolagus cuniculus; assay: Compound was evaluated for the ability to lower total serum cholesterol levels in 5 Watanabe heritable hyperlipidemic (WHHL) rabbits on day 0.; procedure, shortened: as §1
[5] = Molar content of compound in low-density lipoprotein (LDL) was obtained from the ratio of molecules to that of LDL particles.; procedure, shortened: as §2
[6] = species: Oryctolagus cuniculus; assay: Compound was evaluated for the ability to lower total serum cholesterol levels in 5 Watanabe heritable hyperlipidemic (WHHL) rabbits on day 56.; procedure, shortened: as §1
[7] = species: Oryctolagus cuniculus; assay: Compound concentration in serum.
Procedure, shortened: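 Rabbits fed 1% (wt/wt) drug in chow (100 g/day) for 84 days. Serum taken at sacrifice on day 84 and extracted with ether/ethanol; extract dried under N2, redissolved, and run on reverse-phase C18 HPLC in acetonitrile/water (85/15) at 1.5 mL/min with detection at 240 nm. Results given as μg/mL, mean ± SEM.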

[8] = species: Oryctolagus cuniculus; assay: % atherosclerotic lesions in WHHL rabbits.
Procedure, shortened: (§3)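 WHHL rabbits (homozygous LDL-receptor deficient, British half-lop cross, 14 ± 1 weeks) fed 100 g/day chow containing 1% (wt/wt) drug for 84 days, then killed by iv pentobarbital. Aortas stained with Sudan IV; sudanophilic area in thoracic aorta quantified by digital image analysis from staining density. Values are percent lesion area per group.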

[9] = species: Oryctolagus cuniculus; assay: Prevention of Cu2+-induced lipid peroxidation of LDL.
Procedure, shortened: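 LDL (d 1.019–1.063 g/mL) isolated from each drug-fed rabbit at day 84 and dialyzed against PBS. Incubated with 5 μM CuSO4 (final) at 37 °C for 3 h; reaction stopped with EDTA. 50 μg LDL treated with TCA and 0.67% TBA at 90 °C for 30 min. TBARS read at 532 nm against an MDA standard curve (0–5 nmol).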

[10] = species: Oryctolagus cuniculus; assay: Compound was evaluated for the ability to lower total serum cholesterol levels in 4 Watanabe heritable hyperlipidemic (WHHL) rabbits on day 28.; procedure, shortened: as §1
[11] = species: Oryctolagus cuniculus; assay: Compound was evaluated for the ability to lower total serum cholesterol levels in 4 Watanabe heritable hyperlipidemic (WHHL) rabbits on day 0.; procedure, shortened: as §1
[12] = species: Oryctolagus cuniculus; assay: Compound was evaluated for the ability to lower total serum cholesterol levels in 4 Watanabe heritable hyperlipidemic (WHHL) rabbits on day 84.; procedure, shortened: as §1
[13] = species: Oryctolagus cuniculus; assay: Compound was evaluated for the ability to lower total serum cholesterol levels in 4 Watanabe heritable hyperlipidemic (WHHL) rabbits on day 56.; procedure, shortened: as §1
[14] = species: Oryctolagus cuniculus; assay: Percent atherosclerotic lesions in WHHL rabbits.; procedure, shortened: as §3

SMILES | Cholesterol Concentration [1] [mg/dL] | Drug Conc (LDL) [2] [µg/mL] | Cholesterol Concentration [3] [mg/dL] | Cholesterol Concentration [4] [mg/dL] | Molar content (Molecules (LDL particle)-1) [5] | Cholesterol Concentration [6] [mg/dL] | Drug Conc (serum) [7] [µg/mL] | Lesion [8] [%] | Lipid peroxidation (nM MDA (mg LDL)-1) [9] | Cholesterol Concentration [10] [mg/dL] | Cholesterol Concentration [11] [mg/dL] | Cholesterol Concentration [12] [mg/dL] | Cholesterol Concentration [13] [mg/dL] | Lesion [14] [%]
CC(C)(C)c1cc(SCSc2cc(C(C)(C)C)c(O)c(C(C)(C)C)c2)cc(C(C)(C)C)c1O | 734 | 65 | 905 | 890 | 20.3 | 766 | 135 | 39 | 16 | – | – | – | – | –
CCCCC(C)(Sc1cc(C)c(O)c(C(C)(C)C)c1)Sc1cc(C)c(O)c(C(C)(C)C)c1 | 1095 | 3 | 1042 | 1005 | 0.7 | 1079 | 6.4 | 81 | 33 | – | – | – | – | –
CCCC(C)(Sc1cc(C(C)(C)C)c(O)c(C(C)(C)C)c1)Sc1cc(C(C)(C)C)c(O)c(C(C)(C)C)c1 | – | 23 | – | – | 6.2 | – | 42 | 53 | 30 | 885 | 685 | 782 | 796 | –
CC(C)(Sc1cc(C(C)(C)C)c(O)c(C(C)(C)C)c1)Sc1cc(C(C)(C)C)c(O)c(C(C)(C)C)c1 [PROBUCOL] | – | 41 | – | – | 11.3 | – | 56 | – | 25 | 728 | 658 | 698 | 731 | 47

Reference: ChEMBL document CHEMBL1125734, “Antioxidant activity of probucol and its analogues in hypercholesterolemic Watanabe rabbits” (1991)
